Experimental data: ChEMBL document CHEMBL3102784, “Salicylanilide diethyl phosphates: synthesis, antimicrobial activity and cytotoxicity” (Bioorg Med Chem, 2014)
pIC50: −log10 of the molar value. Converted amounts (≈) assume the structure as drawn. The source made the active and inactive calls. The rule behind the calls is not given here.

Assays:
[1] = tested on: Mycobacterium tuberculosis; assay: Antimycobacterial activity against Mycobacterium tuberculosis H37Rv My 331/88 after 21 days; assay type: functional; conditions: H37Rv My 331/88, 504 h
How it was run: (§1)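 Micromethod MIC in Šula's semisynthetic medium at 37 °C. Compounds added in DMSO at 1000 down to 0.032 µmol/L. Isoniazid standard in sterile water at 0.5–250 µmol/L. Inocula: H37Rv 10^3, M. avium 10^5, M. kansasii 10^4. Read at 14 and 21 d, plus 7 d for M. kansasii.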

[2] = tested on: Mycobacterium tuberculosis; assay: Antimycobacterial activity against Mycobacterium tuberculosis H37Rv My 331/88 after 14 days; assay type: functional; conditions: H37Rv My 331/88, 336 h; how it was run: as §1
Mycobacterium kansasii [3] = assay: Antimycobacterial activity against Mycobacterium kansasii My 235/80 after 7 days; assay type: functional; conditions: My 235/80, 168 h; how it was run: as §1
Mycobacterium kansasii [4] = assay: Antimycobacterial activity against Mycobacterium kansasii My 235/80 after 14 days; assay type: functional; conditions: My 235/80, 336 h; how it was run: as §1
Mycobacterium kansasii [5] = assay: Antimycobacterial activity against Mycobacterium kansasii 6509/96 after 14 days; assay type: functional; conditions: 6509/96, 336 h; how it was run: as §1
Mycobacterium avium [6] = assay: Antimycobacterial activity against isoniazid, rifampicin, ethambutol and ofloxacin-resistant Mycobacterium avium My 330/88 after 14 days; assay type: functional; conditions: My 330/88, 336 h; how it was run: as §1
Mycobacterium kansasii [7] = assay: Antimycobacterial activity against Mycobacterium kansasii My 235/80 after 21 days; assay type: functional; conditions: My 235/80, 504 h; how it was run: as §1
Mycobacterium avium [8] = assay: Antimycobacterial activity against isoniazid, rifampicin, ethambutol and ofloxacin-resistant Mycobacterium avium My 330/88 after 21 days; assay type: functional; conditions: My 330/88, 504 h; how it was run: as §1
Mycobacterium kansasii [9] = assay: Antimycobacterial activity against Mycobacterium kansasii 6509/96 after 7 days; assay type: functional; conditions: 6509/96, 168 h; how it was run: as §1
Mycobacterium kansasii [10] = assay: Antimycobacterial activity against Mycobacterium kansasii 6509/96 after 21 days; assay type: functional; conditions: 6509/96, 504 h; how it was run: as §1
[11] = tested on: Trichophyton mentagrophytes; assay: Antifungal activity against Trichophyton mentagrophytes 445 after 120 hrs by broth microdilution method; assay type: functional; conditions: Trichophyton mentagrophytes, 445, 120 h
How it was run: (§2)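 Filamentous dermatophyte tested by broth microdilution in RPMI 1640 with glutamine, fluconazole as reference. Value expressed as IC50 relative to growth control. Read at 72 and 120 h.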

Lichtheimia corymbifera [12] = assay: Antifungal activity against Absidia corymbifera 272 after 24 hrs by broth microdilution method; assay type: functional; conditions: Lichtheimia corymbifera, 272, 24 h
How it was run: (§3)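 Broth microdilution in RPMI 1640 with glutamine, fluconazole as reference. For yeasts, MIC is ≥80% growth reduction (IC80) versus control. For filamentous fungi, the value is expressed as IC50. Readings at 24 and 48 h.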

Staphylococcus aureus [13] = assay: Antibacterial activity against methicillin-resistant Staphylococcus aureus H 5996/08 after 24 hrs by broth microdilution method; assay type: functional; conditions: H 5996/08, 24 h
How it was run: (§4)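 Broth microdilution in Mueller–Hinton broth, compounds dissolved in DMSO, tested over a dilution series from 500 downward. MIC taken as ≥95% growth reduction (IC95) versus drug-free control. Benzylpenicillin comparator. Readings at 24 and 48 h.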

Trichosporon asahii [14] = assay: Antifungal activity against Trichosporon asahii 1188 after 24 hrs by broth microdilution method; assay type: functional; conditions: Trichosporon asahii, 1188, 24 h; how it was run: as §3
Candida tropicalis = assay: Antifungal activity against Candida tropicalis 156 at 500 micromol/L after 24 to 48 hrs by broth microdilution method; assay type: functional, organism-based; how it was run: as §3
Candida albicans [15] = assay: Antifungal activity against Candida albicans ATCC 44859 after 24 hrs by broth microdilution method; assay type: functional; conditions: ATCC 44859, 24 h; how it was run: as §3
HepG2 = assay: Cytotoxicity against human HepG2 cells after 24 hrs by CellTiter assay; assay type: cell-based; conditions: HepG2, 24 h
How it was run: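 HepG2 cells (passage 27–33) in MEM with 10% FBS, L-glutamine and NEAA, seeded at 1×10^4 per well. Treated next day with compounds at 0.1–100 µM (or 0.1–25 µmol/L), triplicates, <1% DMSO, for 24 h at 37 °C, 5% CO2. MTS reagent added for 2 h, absorbance read at 490 nm. IC50 taken against untreated (100%) and 10% DMSO (0%) controls.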

Klebsiella pneumoniae [16] = assay: Antibacterial activity against Klebsiella pneumoniae D 11750/08 at 500 micromol/L after 24 to 48 hrs by broth microdilution method; assay type: functional, organism-based; how it was run: as §4
Klebsiella pneumoniae [17] = assay: Antibacterial activity against ESBL-positive Klebsiella pneumoniae J 14368/08 at 500 micromol/L after 24 to 48 hrs by broth microdilution method; assay type: functional, organism-based; how it was run: as §4
[18] = tested on: Trichophyton mentagrophytes; assay: Antifungal activity against Trichophyton mentagrophytes 445 after 72 hrs by broth microdilution method; assay type: functional; conditions: Trichophyton mentagrophytes, 445, 72 h; how it was run: as §2
Aspergillus fumigatus [19] = assay: Antifungal activity against Aspergillus fumigatus 231 after 24 hrs by broth microdilution method; assay type: functional; conditions: Aspergillus fumigatus, 231, 24 h; how it was run: as §3
Staphylococcus aureus [20] = assay: Antibacterial activity against methicillin-resistant Staphylococcus aureus H 5996/08 after 48 hrs by broth microdilution method; assay type: functional; conditions: H 5996/08, 48 h; how it was run: as §4
Pichia kudriavzevii [21] = assay: Antifungal activity against Candida krusei E28 after 24 hrs by broth microdilution method; assay type: functional; conditions: E28, 24 h; how it was run: as §3
Lichtheimia corymbifera [22] = assay: Antifungal activity against Absidia corymbifera 272 after 48 hrs by broth microdilution method; assay type: functional; conditions: Lichtheimia corymbifera, 272, 48 h; how it was run: as §3
Escherichia coli = assay: Antibacterial activity against Escherichia coli CCM 4517 at 500 micromol/L after 24 to 48 hrs by broth microdilution method; assay type: functional, organism-based; how it was run: as §4
Nakaseomyces glabratus = assay: Antifungal activity against Candida glabrata 20/I at 500 micromol/L after 24 to 48 hrs by broth microdilution method; assay type: functional, organism-based; how it was run: as §3
Pichia kudriavzevii [23] = assay: Antifungal activity against Candida krusei E28 after 48 hrs by broth microdilution method; assay type: functional; conditions: E28, 48 h; how it was run: as §3
[24] = tested on: Staphylococcus epidermidis; assay: Antibacterial activity against Staphylococcus epidermidis H 6966/08 after 48 hrs by broth microdilution method; assay type: functional; conditions: H 6966/08, 48 h; how it was run: as §4
Aspergillus fumigatus [25] = assay: Antifungal activity against Aspergillus fumigatus 231 after 48 hrs by broth microdilution method; assay type: functional; conditions: Aspergillus fumigatus, 231, 48 h; how it was run: as §3
Trichosporon asahii [26] = assay: Antifungal activity against Trichosporon asahii 1188 after 48 hrs by broth microdilution method; assay type: functional; conditions: Trichosporon asahii, 1188, 48 h; how it was run: as §3
Staphylococcus aureus [27] = assay: Antibacterial activity against Staphylococcus aureus CCM 4516/08 after 48 hrs by broth microdilution method; assay type: functional; conditions: CCM 4516/08, 48 h; how it was run: as §4
Pseudomonas aeruginosa = assay: Antibacterial activity against Pseudomonas aeruginosa CCM 1961 at 500 micromol/L after 24 to 48 hrs by broth microdilution method; assay type: functional, organism-based; how it was run: as §4
[28] = tested on: Staphylococcus epidermidis; assay: Antibacterial activity against Staphylococcus epidermidis H 6966/08 after 24 hrs by broth microdilution method; assay type: functional; conditions: H 6966/08, 24 h; how it was run: as §4
Staphylococcus aureus [29] = assay: Antibacterial activity against Staphylococcus aureus CCM 4516/08 after 24 hrs by broth microdilution method; assay type: functional; conditions: CCM 4516/08, 24 h; how it was run: as §4
Enterococcus sp. = assay: Antibacterial activity against Enterococcus sp. J 14365/08 at 500 micromol/L after 24 to 48 hrs by broth microdilution method; assay type: functional, organism-based; how it was run: as §4
Candida albicans [30] = assay: Antifungal activity against Candida albicans ATCC 44859 after 48 hrs by broth microdilution method; assay type: functional; conditions: ATCC 44859, 48 h; how it was run: as §3

**Q.** Which results are given for `NNC(=O)c1ccncc1` [ISONIAZID]?
**A.** MIC [1]: 1 µM (≈ 0.137 µg/mL); MIC [2]: 0.5 µM (≈ 0.0686 µg/mL); MIC (Mycobacterium kansasii [3]): > 250 µM; MIC (Mycobacterium kansasii [4]): > 250 µM; MIC (Mycobacterium kansasii [5]): 4 µM (≈ 0.549 µg/mL); MIC (Mycobacterium avium [6]): 250 µM (≈ 34.3 µg/mL); MIC (Mycobacterium kansasii [7]): > 250 µM; MIC (Mycobacterium avium [8]): > 250 µM; MIC (Mycobacterium kansasii [9]): 2 µM (≈ 0.274 µg/mL); MIC (Mycobacterium kansasii [10]): 4 µM (≈ 0.549 µg/mL)

**Q.** `CCOP(=O)(OCC)Oc1ccc(Br)cc1C(=O)Nc1ccc(C(F)(F)F)cc1` was tested. Which MIC50 [11] did it give?
**A.** 250 µM (≈ 124 µg/mL)

**Q.** What about the MIC [1] of the same compound?
**A.** 1 µM (≈ 0.496 µg/mL)

**Q.** What about the MIC50 (Lichtheimia corymbifera [12]) of the same compound?
**A.** > 500 µM

**Q.** What about the MIC [2] of the same compound?
**A.** 1 µM (≈ 0.496 µg/mL)

**Q.** And the MIC (Mycobacterium kansasii [3])?
**A.** 1 µM (≈ 0.496 µg/mL)

**Q.** What about the MIC (Mycobacterium kansasii [4]) of the same compound?
**A.** 2 µM (≈ 0.992 µg/mL)

**Q.** What about the MIC (Mycobacterium kansasii [5]) of the same compound?
**A.** 2 µM (≈ 0.992 µg/mL)

**Q.** And the MIC95 (Staphylococcus aureus [13])?
**A.** 15.6 µM (≈ 7.75 µg/mL)

**Q.** And the MIC80 (Trichosporon asahii [14])?
**A.** > 500 µM

**Q.** And the Activity (Candida tropicalis)?
**A.** inactive

**Q.** And the MIC80 (Candida albicans [15])?
**A.** > 500 µM

**Q.** What about the pIC50 (HepG2) of the same compound?
**A.** 5.74

**Q.** And the MIC (Mycobacterium avium [6])?
**A.** 8 µM (≈ 3.97 µg/mL)

**Q.** And the MIC (Mycobacterium kansasii [7])?
**A.** 2 µM (≈ 0.992 µg/mL)

**Q.** And the Activity (Klebsiella pneumoniae [16])?
**A.** inactive

**Q.** What about the Activity (Klebsiella pneumoniae [17]) of the same compound?
**A.** inactive

**Q.** And the MIC50 [18]?
**A.** 250 µM (≈ 124 µg/mL)

**Q.** And the MIC50 (Aspergillus fumigatus [19])?
**A.** > 500 µM

**Q.** And the MIC95 (Staphylococcus aureus [20])?
**A.** 15.6 µM (≈ 7.75 µg/mL)

**Q.** What about the MIC80 (Pichia kudriavzevii [21]) of the same compound?
**A.** > 500 µM

**Q.** What about the MIC50 (Lichtheimia corymbifera [22]) of the same compound?
**A.** > 500 µM

**Q.** What about the Activity (Escherichia coli) of the same compound?
**A.** inactive

**Q.** What about the Activity (Nakaseomyces glabratus) of the same compound?
**A.** inactive

**Q.** And the MIC (Mycobacterium avium [8])?
**A.** 8 µM (≈ 3.97 µg/mL)

**Q.** And the MIC (Mycobacterium kansasii [9])?
**A.** 2 µM (≈ 0.992 µg/mL)

**Q.** And the MIC80 (Pichia kudriavzevii [23])?
**A.** > 500 µM

**Q.** And the MIC95 [24]?
**A.** 15.6 µM (≈ 7.75 µg/mL)

**Q.** What about the MIC50 (Aspergillus fumigatus [25]) of the same compound?
**A.** > 500 µM

**Q.** And the MIC80 (Trichosporon asahii [26])?
**A.** > 500 µM

**Q.** And the MIC95 (Staphylococcus aureus [27])?
**A.** 31.2 µM (≈ 15.5 µg/mL)

**Q.** What about the Activity (Pseudomonas aeruginosa) of the same compound?
**A.** inactive

**Q.** What about the MIC95 [28] of the same compound?
**A.** 7.81 µM (≈ 3.88 µg/mL)

**Q.** And the MIC95 (Staphylococcus aureus [29])?
**A.** 15.6 µM (≈ 7.75 µg/mL)

**Q.** And the Activity (Enterococcus sp.)?
**A.** inactive

**Q.** And the MIC (Mycobacterium kansasii [10])?
**A.** 2 µM (≈ 0.992 µg/mL)

**Q.** What about the MIC80 (Candida albicans [30]) of the same compound?
**A.** > 500 µM
